Assay results: ChEMBL document CHEMBL3112482, “Nonclassical antifolates, part 5. Benzodiazepine analogs as a new class of DHFR inhibitors: synthesis, antitumor testing and molecular modeling study” (Eur J Med Chem, 2014)

Legend:
T47D = test: Growth inhibition of human T47D cells at 10 uM after 48 hrs; format: functional; conditions: read-out: GI
Method in brief: (§1)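 NCI 60-cell-line disease-oriented human tumor panel, single-dose primary screen at 10 µM. Data given as mean-graph percent growth of treated cells, reported as percent growth inhibition (GI %).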

[1] = Growth inhibition of human UACC257 cells at 10 uM after 48 hrs; format: functional; conditions: UACC-257, 48 h, read-out: GI; method in brief: as §1
[2] = Growth inhibition of human UO31 cells at 10 uM after 48 hrs; format: functional; conditions: UO-31, 48 h, read-out: GI; method in brief: as §1
NCI-H460 = test: Growth inhibition of human NCI-H460 cells at 10 uM after 48 hrs; format: functional; conditions: NCI-H460, 48 h, read-out: GI
Method in brief: (§2)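 Single-dose primary screen in the NCI 60 human tumour cell line panel, run at the NCI facility. The panel covers nine subpanels: leukaemia, non-small cell lung, colon, CNS, melanoma, ovarian, renal, prostate and breast. Read-out was percent growth of treated cells, shown as a mean graph and reported as percent growth inhibition.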

SW-620 = test: Growth inhibition of human SW620 cells at 10 uM after 48 hrs; format: functional; conditions: SW-620, 48 h, read-out: GI; method in brief: as §1
[3] = Growth inhibition of human HOP92 cells at 10 uM after 48 hrs; format: functional; conditions: HOP-92, 48 h, read-out: GI; method in brief: as §2
[4] = Growth inhibition of human NCI-ADR-RES cells at 10 uM after 48 hrs; format: functional; conditions: read-out: GI; method in brief: as §2
PC-3 = test: Growth inhibition of human PC3 cells at 10 uM after 48 hrs; format: functional; conditions: PC-3, 48 h, read-out: GI; method in brief: as §2
SNB-19 = test: Growth inhibition of human SNB19 cells at 10 uM after 48 hrs; format: functional; conditions: SNB-19, 48 h, read-out: GI; method in brief: as §1
[5] = Growth inhibition of human OVCAR4 cells at 10 uM after 48 hrs; format: functional; conditions: OVCAR-4, 48 h, read-out: GI; method in brief: as §2
Dihydrofolate reductase = target: T1, Dihydrofolate reductase (Bos taurus, UniProt P00376); test: Inhibition of bovine liver DHFR measured for every 1 min of 10 mins
T1 sequence (P00376 whole entry): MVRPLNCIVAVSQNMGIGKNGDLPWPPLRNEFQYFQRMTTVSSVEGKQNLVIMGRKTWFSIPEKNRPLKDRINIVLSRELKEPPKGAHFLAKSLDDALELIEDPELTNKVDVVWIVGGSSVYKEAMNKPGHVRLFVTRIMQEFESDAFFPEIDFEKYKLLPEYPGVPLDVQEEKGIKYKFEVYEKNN

NCI-H23 = test: Growth inhibition of human NCI-H23 cells at 10 uM after 48 hrs; format: functional; conditions: NCI-H23, 48 h, read-out: GI; method in brief: as §2
MDA-MB-231 = test: Growth inhibition of human MDA-MB-231 cells at 10 uM after 48 hrs; format: functional; conditions: MDA-MB-231, 48 h, read-out: GI; method in brief: as §2
MCF7 = test: Growth inhibition of human MCF7 cells at 10 uM after 48 hrs; format: functional; conditions: MCF7, 48 h, read-out: GI; method in brief: as §2
CCRF-CEM = test: Growth inhibition of human CCRF-CEM cells at 10 uM after 48 hrs; format: functional; conditions: read-out: GI; method in brief: as §2
786-0 = test: Growth inhibition of human 786-0 cells at 10 uM after 48 hrs; format: functional; conditions: 786-0, 48 h, read-out: GI; method in brief: as §2
SK-MEL-5 = test: Growth inhibition of human SK-MEL-5 cells at 10 uM after 48 hrs; format: functional; conditions: SK-MEL-5, 48 h, read-out: GI; method in brief: as §1
[6] = Growth inhibition of human OVCAR5 cells at 10 uM after 48 hrs; format: functional; conditions: OVCAR-5, 48 h, read-out: GI; method in brief: as §2
CAKI-1 = test: Growth inhibition of human CAKI-1 cells at 10 uM after 48 hrs; format: functional; conditions: CAKI-1, 48 h, read-out: GI; method in brief: as §2
ACHN = test: Growth inhibition of human ACHN cells at 10 uM after 48 hrs; format: functional; conditions: read-out: GI; method in brief: as §2
[7] = Growth inhibition of human SF539 cells at 10 uM after 48 hrs; format: functional; conditions: SF-539, 48 h, read-out: GI; method in brief: as §1
NCI-H322M = test: Growth inhibition of human NCI-H322M cells at 10 uM after 48 hrs; format: functional; conditions: read-out: GI; method in brief: as §2
SF-268 = test: Growth inhibition of human SF268 cells at 10 uM after 48 hrs; format: functional; conditions: SF-268, 48 h, read-out: GI; method in brief: as §1
HL-60(TB) = test: Growth inhibition of human HL-60(TB) cells at 10 uM after 48 hrs; format: functional; conditions: HL-60, 48 h, read-out: GI
Method in brief: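 NCI 60-cell-line human tumour panel covering nine subpanels (leukaemia, non-small cell lung, colon, CNS, melanoma, ovarian, renal, prostate, breast), run at the NCI facility. Primary screen tested a single dose of each compound. Read-out was percent growth of treated cells versus untreated cells, reported from the mean graph as percentage growth inhibition.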

[8] = Growth inhibition of human Hs 578T cells at 10 uM after 48 hrs; format: functional; conditions: read-out: GI; method in brief: as §2
K562 = test: Growth inhibition of human K562 cells at 10 uM after 48 hrs; format: functional; conditions: K562, 48 h, read-out: GI; method in brief: as §2
[9] = Growth inhibition of human EKVX cells at 10 uM after 48 hrs; format: functional; conditions: read-out: GI; method in brief: as §2
DU-145 = test: Growth inhibition of human DU145 cells at 10 uM after 48 hrs; format: functional; conditions: DU-145, 48 h, read-out: GI; method in brief: as §2
[10] = Growth inhibition of human RXF393 cells at 10 uM after 48 hrs; format: functional; conditions: RXF 393, 48 h, read-out: GI; method in brief: as §2
SK-MEL-28 = test: Growth inhibition of human SK-MEL-28 cells at 10 uM after 48 hrs; format: functional; conditions: SK-MEL-28, 48 h, read-out: GI; method in brief: as §1
MDA-MB-468 = test: Growth inhibition of human MDA-MB-468 cells at 10 uM after 48 hrs; format: functional; conditions: MDA-MB-468, 48 h, read-out: GI; method in brief: as §2
A498 = test: Growth inhibition of human A498 cells at 10 uM after 48 hrs; format: functional; conditions: A498, 48 h, read-out: GI; method in brief: as §2
IGROV-1 = test: Growth inhibition of human IGROV1 cells at 10 uM after 48 hrs; format: functional; conditions: IGROV-1, 48 h, read-out: GI; method in brief: as §2
SNB-75 = test: Growth inhibition of human SNB75 cells at 10 uM after 48 hrs; format: functional; conditions: SNB-75, 48 h, read-out: GI; method in brief: as §1
[11] = Cytotoxicity against human leukemia cells at 10 uM after 48 hrs; format: functional; conditions: Leukemia cell
SR = test: Growth inhibition of human SR cells at 10 uM after 48 hrs; format: functional; conditions: read-out: GI; method in brief: as §1
KM12 = test: Growth inhibition of human KM12 cells at 10 uM after 48 hrs; format: functional; conditions: KM12, 48 h, read-out: GI; method in brief: as §2
TK-10 = test: Growth inhibition of human TK10 cells at 10 uM after 48 hrs; format: functional; conditions: TK-10, 48 h, read-out: GI; method in brief: as §1
SK-OV-3 = test: Growth inhibition of human SKOV3 cells at 10 uM after 48 hrs; format: functional; conditions: SK-OV-3, 48 h, read-out: GI; method in brief: as §1
[12] = Growth inhibition of human HCC2998 cells at 10 uM after 48 hrs; format: functional; conditions: HCC 2998, 48 h, read-out: GI; method in brief: as §2

Nc1nc2c(c(-c3ccc(Cl)cc3)n1)CCC/C2=C\c1ccc(Cl)cc1
inhibition of growth at 10 µM (T47D): < 30%
inhibition of growth at 10 µM [1]: < 30%
inhibition of growth at 10 µM [2]: 32.2%
inhibition of growth at 10 µM (NCI-H460): < 30%
inhibition of growth at 10 µM (SW-620): 81.1%
inhibition of growth at 10 µM [3]: < 30%
inhibition of growth at 10 µM [4]: < 30%
inhibition of growth at 10 µM (PC-3): < 30%
inhibition of growth at 10 µM (SNB-19): < 30%
inhibition of growth at 10 µM [5]: < 30%
IC50 (Dihydrofolate reductase): 17 µM
inhibition of growth at 10 µM (NCI-H23): 38.9%
inhibition of growth at 10 µM (MDA-MB-231): < 30%
inhibition of growth at 10 µM (MCF7): 66.9%
inhibition of growth at 10 µM (CCRF-CEM): < 30%
inhibition of growth at 10 µM (786-0): < 30%
inhibition of growth at 10 µM (SK-MEL-5): < 30%
inhibition of growth at 10 µM [6]: < 30%
inhibition of growth at 10 µM (CAKI-1): < 30%
inhibition of growth at 10 µM (ACHN): < 30%
inhibition of growth at 10 µM [7]: < 30%
inhibition of growth at 10 µM (NCI-H322M): < 30%
inhibition of growth at 10 µM (SF-268): < 30%
inhibition of growth at 10 µM (HL-60(TB)): 35.2%
inhibition of growth at 10 µM [8]: < 30%
inhibition of growth at 10 µM (K562): 56.5%
inhibition of growth at 10 µM [9]: < 30%
inhibition of growth at 10 µM (DU-145): < 30%
inhibition of growth at 10 µM [10]: 65.5%
inhibition of growth at 10 µM (SK-MEL-28): < 30%
inhibition of growth at 10 µM (MDA-MB-468): 37.8%
inhibition of growth at 10 µM (A498): 45.3%
inhibition of growth at 10 µM (IGROV-1): < 30%
inhibition of growth at 10 µM (SNB-75): < 30%
GI50 [11]: 7.8 µM
LC50 [11]: > 100 µM
TGI [11]: 61.1 µM
inhibition of growth at 10 µM (SR): 79.2%
inhibition of growth at 10 µM (KM12): 97.7%
inhibition of growth at 10 µM (TK-10): < 30%
inhibition of growth at 10 µM (SK-OV-3): < 30%

Cc1nc2c(c(-c3ccc(Br)cc3)n1)CCC/C2=C\c1ccc(Br)cc1
inhibition of growth at 10 µM (T47D): < 30%
inhibition of growth at 10 µM [1]: < 30%
inhibition of growth at 10 µM [2]: < 30%
inhibition of growth at 10 µM (NCI-H460): < 30%
inhibition of growth at 10 µM (SW-620): < 30%
inhibition of growth at 10 µM [3]: < 30%
inhibition of growth at 10 µM [4]: < 30%
inhibition of growth at 10 µM (PC-3): < 30%
inhibition of growth at 10 µM (SNB-19): < 30%
inhibition of growth at 10 µM [5]: < 30%
inhibition of growth at 10 µM (NCI-H23): < 30%
inhibition of growth at 10 µM (MDA-MB-231): < 30%
inhibition of growth at 10 µM (MCF7): 56.7%
inhibition of growth at 10 µM (CCRF-CEM): < 30%
inhibition of growth at 10 µM (786-0): < 30%
inhibition of growth at 10 µM (SK-MEL-5): < 30%
inhibition of growth at 10 µM [6]: < 30%
inhibition of growth at 10 µM (CAKI-1): < 30%
inhibition of growth at 10 µM (ACHN): < 30%
inhibition of growth at 10 µM [7]: < 30%
inhibition of growth at 10 µM (NCI-H322M): < 30%
inhibition of growth at 10 µM (SF-268): < 30%
inhibition of growth at 10 µM (HL-60(TB)): < 30%
inhibition of growth at 10 µM [8]: < 30%
inhibition of growth at 10 µM (K562): < 30%
inhibition of growth at 10 µM [9]: < 30%
inhibition of growth at 10 µM (DU-145): < 30%
inhibition of growth at 10 µM [10]: < 30%
inhibition of growth at 10 µM [12]: < 30%
inhibition of growth at 10 µM (SK-MEL-28): < 30%
inhibition of growth at 10 µM (MDA-MB-468): < 30%
inhibition of growth at 10 µM (A498): < 30%
inhibition of growth at 10 µM (IGROV-1): < 30%
inhibition of growth at 10 µM (SNB-75): < 30%
inhibition of growth at 10 µM (SR): < 30%
inhibition of growth at 10 µM (KM12): < 30%
inhibition of growth at 10 µM (TK-10): < 30%
inhibition of growth at 10 µM (SK-OV-3): < 30%
